Among the data in ChEMBL document CHEMBL1150073, “Cytotoxic cyclolignans from Koelreuteria henryi” (J Nat Prod, 1994) are IC50, ED50 and EC50 values, retold here.

Test [1] can be described thus: Inhibition of bovine brain tubulin polymerization by sedimentation assay. On the set-up: species or system Bos taurus. In a few lines:
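Microtubule protein from bovine brain (1 mg/ml) with 1 mM GTP and varying inhibitor levels, incubated 30 min at 37°. Microtubules pelleted at 100,000 g for 5 min. Supernatant protein measured by BCA. Sedimented protein calculated relative to the positive control (MTP+GTP) and negative control (MTP alone).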

Test [2] has as its system A-431. Kind of test: Cytotoxicity against human A431 cells by MTT assay. Type of test: functional. The conditions noted are these: for EC50: Homo sapiens, A-431, read-out: ED50 (the source's name). Put shortly:
(§1)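 Human solid tumour lines tested at the Purdue Cancer Center cell culture laboratory using a standard MTT viability method, with adriamycin run as the control substance.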

Test [3] can be described thus: Inhibition of bovine brain tubulin polymerization by turbidity assay. Further details: species or system Bos taurus. Put shortly: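 Microtubule protein isolated from bovine brain, 1 mg/ml, with 1 mM GTP and graded inhibitor concentrations. Turbidity increase read at 340 nm over 30 min at 37°. Positive control contained MTP plus GTP; negative control contained MTP only.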

The test system of test [4] is SK-OV-3. The test can be described thus: Cytotoxicity against human SKOV3 cells by MTT assay. The conditions noted are these: for EC50: Homo sapiens, SK-OV-3, read-out: ED50 (the source's name). Type of test: functional. In a few lines:
as §1

In test [5] the test system is A549. Kind of test: Cytotoxicity against human A549 cells by MTT assay. In kind it is functional. The conditions noted are these: for EC50: Homo sapiens, A549, read-out: ED50 (the source's name). In a few lines: as §1
Test [6] has as its system MCF7. Kind of test: Cytotoxicity against human MCF7 cells by MTT assay. Type of test: functional. The conditions noted are these: for EC50: Homo sapiens, MCF7, read-out: ED50 (the source's name). Put shortly:
as §1

Test [7] concerns PC-3. The test can be described thus: Cytotoxicity against human PC3 cells by MTT assay. Type of test: functional. The conditions noted are these: for EC50: Homo sapiens, PC-3, read-out: ED50 (the source's name). Put shortly:
as §1

Test [8] relates to A498. Kind of test: Cytotoxicity against human A498 cells by MTT assay. In kind it is functional. The conditions noted are these: for EC50: Homo sapiens, A498, read-out: ED50 (the source's name). Put shortly: as §1
For test [9], the system named is SK-MEL-5. The test can be described thus: Cytotoxicity against human SK-MEL-5 cells by MTT assay. The conditions noted are these: for EC50: Homo sapiens, SK-MEL-5, read-out: ED50 (the source's name). Type of test: functional. In a few lines: as §1
Test [10] relates to HT-29. Kind of test: Cytotoxicity against human HT-29 cells by MTT assay. In kind it is functional. The conditions noted are these: for EC50: Homo sapiens, HT-29, read-out: ED50 (the source's name). Put shortly: as §1

Values after ≈ are worked out from the molar mass of the structure shown.

Consider `COc1cc([C@@H]2c3cc4c(cc3C[C@H]3COC(=O)[C@@H]32)OCO4)cc2c1OCO2` [AUSTROBAILIGNAN 1], for which the IC50 in test [1] turned out to be 1 µM; in [3] it was 0.8 µM. Also, the ED50 in test [2] was 3.6 ×10⁻⁶ ug/ml; in test [4], 2.7 ×10⁻⁶ ug/ml; in test [5], 3.9 ×10⁻⁶ ug/ml; in test [6], 5.2 ×10⁻⁵ ug/ml; in test [7], 3.3 ×10⁻⁶ ug/ml; in test [8], 3.2 ×10⁻⁶ ug/ml. The ED50 in [9] is recorded as 3 ×10⁻⁷ ug/ml; in [10] it was 3.7 ×10⁻⁶ ug/ml.

As to `COc1cc([C@@H]2c3cc4c(cc3C[C@H]3COC(=O)[C@H]32)OCO4)cc2c1OCO2`, the IC50 in test [1] came to 45 µM; in [3], 40 µM. Besides, the EC50 in test [2] is 0.96 µg/mL (≈ 2.51 µM); in test [4], 0.832 µg/mL (≈ 2.18 µM); in test [5] it was 0.46 µg/mL (≈ 1.2 µM); in [6], 4.1 µg/mL (≈ 10.7 µM); in [7], 3.1 µg/mL (≈ 8.11 µM); in [8], 0.76 µg/mL (≈ 1.99 µM). Moreover, the figures for the EC50 in test [9] and in [10] were 0.77 µg/mL (≈ 2.01 µM) and 0.1 µg/mL (≈ 0.262 µM), respectively.

Take `COc1cc([C@@H]2c3cc4c(cc3[C@H](O)[C@H]3COC(=O)[C@H]23)OCO4)cc(OC)c1OC` [PODOFILOX]: the figures for the IC50 in test [1] and in [3] were 1 µM and 0.6 µM, respectively. Besides, the ED50 came out at 1.1 ×10⁻⁶ ug/ml in [2]; 4.2 ×10⁻⁵ ug/ml in test [4]; 7.7 ×10⁻⁸ ug/ml in [5]; 1.1 ×10⁻⁶ ug/ml in test [6]; 1.2 ×10⁻⁷ ug/ml in test [7]; 3.4 ×10⁻⁷ ug/ml in [8]. The figures for the ED50 in [9] and in test [10] were 4.1 ×10⁻⁸ ug/ml and 4.7 ×10⁻⁸ ug/ml, respectively.

Regarding `COc1cc(-c2c3c(cc4cc5c(cc24)OCO5)COC3=O)cc2c1OCO2`, the figures for the IC50 in test [1] and in [3] were 20 µM and 5 µM, respectively. Further, the EC50 is 0.18 µg/mL (≈ 0.476 µM) in [2]; 0.0067 µg/mL (≈ 0.0177 µM) in [4]; 0.049 µg/mL (≈ 0.13 µM) in [5]; 9.7 µg/mL (≈ 25.6 µM) in test [6]; 0.15 µg/mL (≈ 0.396 µM) in [7]; 0.078 µg/mL (≈ 0.206 µM) in [8]. For the same compound, the EC50 in test [9] worked out at 0.0035 µg/mL (≈ 0.00925 µM); in [10] it was 0.29 µg/mL (≈ 0.767 µM).

`COc1cccc2c1C(=O)c1c(O)c3c(c(O)c1C2=O)C[C@@](O)(C(=O)CO)C[C@@H]3O[C@H]1C[C@H](N)[C@H](O)[C@H](C)O1` [DOXORUBICIN]: the EC50 amounted to 0.012 µg/mL (≈ 0.0221 µM) in test [2]; 0.0025 µg/mL (≈ 0.0046 µM) in test [4]; 0.02 µg/mL (≈ 0.0368 µM) in test [6]; 0.01 µg/mL (≈ 0.0184 µM) in test [7]; 0.0032 µg/mL (≈ 0.00589 µM) in [8]. Moreover, the results for the ED50 in [5], in [9] and in [10] were 3.1 ×10⁻⁴ ug/ml, 2.8 ×10⁻⁴ ug/ml and 5.6 ×10⁻⁴ ug/ml, respectively.
